Data reported in ChEMBL document CHEMBL5038599, “Identification of Thiazoyl Guanidine Derivatives as Novel Antifungal Agents Inhibiting Ergosterol Biosynthesis for Treatment of Invasive Fungal Infections” (J Med Chem, 2021).
≈ marks a conversion by molar mass, not a printed value. Calls of active or inactive are those of the source. No cut-off for these calls is given here.

Experiments:
[1] = system: Aspergillus fumigatus; assay: Antifungal activity against Aspergillus fumigatus ATCC 204305 assessed as inhibition of fungal growth incubated for 48 hrs by broth microdilution method; details: ATCC 204305, 48 h
[2] = system: Aspergillus fumigatus; assay: Antifungal activity against Aspergillus fumigatus ATCC 204305 assessed as inhibition of fungal growth […] by broth microdilution method; assay type: functional
[3] = system: Candida albicans; assay: Antifungal activity against Candida albicans ATCC 90028 assessed as inhibition of fungal growth incubated for 24 hrs by broth microdilution method; assay type: functional
Outline: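 Yeast cells were adjusted to about 2 × 10³ CFU/mL and broth microdilution was run for 24 h at 35 °C. Medium was YNB with 2% glucose and complete amino-acid mix, buffered to pH 7.0 with 50 mM MOPS. MIC was the lowest concentration giving >50% growth reduction versus untreated control, read by optical density at 600 nm.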

[4] = system: Aspergillus fumigatus; assay: Inhibition of Sterol methyl transferase in Aspergillus fumigatus ATCC 204305 assessed as accumulation of zymosterol at 2 ug/mL measured per 100 mg of mycelia by LC/MS analysis (Rvb= 0 nmol); details: dose 2.0 µg/ml
Outline: (§1)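 Cultures of A. fumigatus ATCC 204305 (1 × 10⁴ CFU/mL in YNB with 2% glucose and amino-acid mix) were grown 24 h at 35 °C, then exposed to compound for 24 h. Mycelia were saponified in 25% ethanolic KOH at 85 °C for 1 h and extracted with n-hexane. Extracts were dried, redissolved in acetone at 200 μL per 100 mg dry mycelium, and analysed on a C18 column at 40 °C with acetonitrile gradient.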

[5] = Volume of distribution at steady state in Sprague-Dawley rat at 0.5 mg/kg, iv measured upto 1440 mins by LC/MS/MS analysis; assay type: ADME, organism-based; details: in vivo, read-out: Vdss
[6] = system: Mus musculus; assay: In vivo antifungal activity against Aspergillus fumigatus infected in ICR mouse assessed as reduction in serum-galactomannan at 30 mg/kg, iv administered at 2 to 50 hrs post-inoculation and measured after 60 hrs by GM analysis; assay type: functional, organism-based
Outline: (§2)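 Male ICR mice (5 weeks) were immunosuppressed with intraperitoneal cyclophosphamide, 150 mg/kg on day −4 and 100 mg/kg on day −1. Mice were infected intravenously with about 1.5 × 10⁵ conidia in saline. Tail-vein dosing was at 2, 16, 21, 26, 40, 45 and 50 h, in 5% DMSO/5% Cremophor EL/4% glucose or 5% glucose. Samples were taken at 60 h, five mice per group, and analysed by Dunnett's test against untreated controls.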

[7] = Metabolic stability in human liver microsomes assessed as parent compound remaining at 0.5 uM incubated for 30 mins by LC/MS/MS analysis; assay type: ADME, Microsome; details: read-out: Stability
Outline: (§3)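 Compound at 0.5 μM was incubated with liver microsomes at 0.5 mg protein/mL at 37 °C. Buffer was 50 mM Tris-HCl pH 7.4 with 150 mM KCl, 10 mM MgCl2 and 1 mM NADPH. Reactions were stopped at 0 and 30 min with MeCN/MeOH 1:1. Percent remaining was taken from LC/MS/MS peak area ratio, in duplicate.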

[8] = system: Aspergillus fumigatus; assay: Inhibition of Sterol methyl transferase in Aspergillus fumigatus ATCC 204305 assessed as accumulation of lanosterol at 2 ug/mL measured per 100 mg of mycelia by LC/MS analysis (Rvb= 0 nmol); details: dose 2.0 µg/ml
Outline: as §1

[9] = system: Aspergillus fumigatus; assay: Antifungal activity against pan-azole resistant Aspergillus fumigatus SR47013 harbouring Cyp51A Y121F mutant assessed as inhibition of fungal growth incubated for 48 hrs by broth microdilution method; details: SR47013, 48 h
[10] = AUC in ICR mouse at 30 mg/kg, iv measured upto 360 mins by LC/MS/MS analysis; assay type: ADME, organism-based; set-up: route intravenous, dose 30 mg/kg, time <=360; details: in vivo
Outline: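 Male ICR mice, 6 weeks old. Dosed iv via tail vein at 30 mg/10 mL/kg (n = 3). The test agent was a solution in 5% DMSO, 5% Cremophor EL and 4% glucose; the reference azole was in 5% glucose. Blood (EDTA-2K plus heparin) was taken at 5, 30, 60, 180 and 360 min and spun to plasma. Proteins were precipitated with methanol before LC/MS/MS.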

[11] = system: Aspergillus fumigatus; assay: Inhibition of Sterol methyl transferase in Aspergillus fumigatus ATCC 204305 assessed as accumulation of eburicol at 2 ug/mL measured per 100 mg of mycelia by LC/MS analysis (Rvb= 0 nmol); details: dose 2.0 µg/ml
Outline: as §1

[12] = Unbound fraction in Sprague-Dawley rat at 0.5 mg/kg, iv measured upto 1440 mins by LC/MS/MS analysis; assay type: ADME, organism-based; details: in vivo
[13] = Metabolic stability in rat liver microsomes assessed as parent compound remaining at 0.5 uM incubated for 30 mins by LC/MS/MS analysis; assay type: ADME, Microsome; details: read-out: Stability
Outline: as §3

[14] = system: Mus musculus; assay: In vivo antifungal activity against Aspergillus fumigatus infected in ICR mouse assessed as log reduction in fungal burden with 18S rRNA in kidney at 30 mg/kg, iv administered at 2 to 50 hrs post-inoculation and measured after 60 hrs by RT-qPCR analysis; assay type: functional
Outline: as §2

[15] = system: Aspergillus fumigatus; assay: Inhibition of Sterol methyl transferase in Aspergillus fumigatus ATCC 204305 assessed as accumulation of ergosterol at 2 ug/mL measured per 100 mg of mycelia by LC/MS analysis (Rvb= 144 nmol); details: dose 2.0 µg/ml
Outline: as §1

[16] = Clearance in Sprague-Dawley rat at 0.5 mg/kg, iv measured upto 1440 mins by LC/MS/MS analysis; assay type: ADME, organism-based; details: in vivo
[17] = system: Aspergillus fumigatus; assay: Antifungal activity against Aspergillus fumigatus ATCC 204305 assessed as inhibition of fungal growth incubated for 48 hrs in presence of 50% heat-inactivated bovine serum by broth microdilution method; assay type: functional; details: ATCC 204305, 48 h, in the assay text read “incubated for 48 hrs” for “incubated for 24 hrs”
Outline: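 Broth microdilution per CLSI M38-A2 with modifications. Conidia at about 1 × 10⁴ CFU/mL were grown for 48 h at 35 °C in YNB with 2% glucose and complete amino-acid mix, buffered to pH 7.0 with 50 mM MOPS. Medium was with or without 50% heat-inactivated bovine serum. MIC was the lowest concentration giving no visible growth.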

[18] = system: Aspergillus fumigatus; assay: Inhibition of Sterol methyl transferase in Aspergillus fumigatus ATCC 204305 assessed as accumulation of eburicol at 0.5 ug/ml measured per 100 mg of mycelia by LC/MS analysis (Rvb= 0 nmol); details: dose 0.5 µg/ml
Outline: (§4)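 Conidia at 1 × 10⁴ CFU/mL were grown 24 h at 35 °C in YNB with 2% glucose and amino-acid mix, then compound was added and cultures ran a further 24 h. Mycelia were filtered and saponified in 25% ethanolic KOH at 85 °C for 1 h. Sterols were extracted into n-hexane, dried under N₂ at 40 °C and redissolved in acetone at 200 μL per 100 mg dry mycelium. Separation used a C18 column at 40 °C with an acetonitrile gradient.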

[19] = system: Aspergillus fumigatus; assay: Inhibition of Sterol methyl transferase in Aspergillus fumigatus ATCC 204305 assessed as accumulation of zymosterol at 0.5 ug/mL measured per 100 mg of mycelia by LC/MS analysis (Rvb= 0 nmol); details: dose 0.5 µg/ml
Outline: as §4

[20] = system: Aspergillus fumigatus; assay: Inhibition of Sterol methyl transferase in Aspergillus fumigatus ATCC 204305 assessed as accumulation of lanosterol at 0.5 ug/mL measured per 100 mg of mycelia by LC/MS analysis (Rvb= 0 nmol); details: dose 0.5 µg/ml
Outline: as §4

[21] = system: Aspergillus fumigatus; assay: Inhibition of Sterol methyl transferase in Aspergillus fumigatus ATCC 204305 assessed as accumulation of ergosterol at 0.5 ug/mL measured per 100 mg of mycelia by LC/MS analysis (Rvb= 144 nmol); details: dose 0.5 µg/ml
Outline: as §4

For O=C(O)c1ccc(-c2nc(-c3csc(N=C4NCCCN4)n3)cs2)cc1, the MIC [1] was > 16 µg/mL.

In the case of Cc1ccc(Oc2ccccc2-c2csc(N(C)C)n2)c(C)c1, the MIC50 [2] is reported as > 16 µg/mL and the MIC50 [3] is reported as > 16 µg/mL.

For CS(=O)(=O)c1ccc(-c2nc(-c3csc(N=C4NCCCN4)n3)cs2)cc1, the Activity [4] was 0 nmol, the Vd [5] was 4.21 L/kg and the MIC [1] was 2 µg/mL (≈ 4.77 µM). For the same molecule, the Activity [6] was “Active”, the remaining at 0.5 h, 0.5 µM [7] was 87% and the Activity [8] was 40 nmol. For the same molecule, the MIC50 [9] was 2 µg/mL (≈ 4.77 µM), the AUC at 6 h [10] was 48.2 µg·h/mL and the Activity [11] was 1 nmol. The fraction unbound at 24 h [12] was 0.067, the remaining at 0.5 h, 0.5 µM [13] was 53% and the “log(activity)” value [14] was 4. It also gave an Activity [15] of 102 nmol, a clearance [16] of 12.3 mL/min/kg and an MIC50 [17] of 4 µg/mL.

In the case of CCC(C)n1ncn(-c2ccc(N3CCN(c4ccc(OCC5COC(Cn6cncn6)(c6ccc(Cl)cc6Cl)O5)cc4)CC3)cc2)c1=O (centres undefined) [ITRACONAZOLE], the MIC [1] is reported as 0.25 µg/mL (≈ 0.354 µM) and the MIC50 [9] is reported as > 16 µg/mL.

Cc1ccc(Oc2ccccc2-c2cccc(N=C3NCCCN3)n2)c(C)c1 showed an MIC50 [2] of 4 µg/mL (≈ 10.7 µM) and an MIC50 [3] of 0.5 µg/mL (≈ 1.34 µM).

CS(=O)(=O)c1cccc(-c2nc(-c3csc(N=C4NCCCN4)n3)cs2)c1 gave an MIC [1] of 4 µg/mL (≈ 9.53 µM), a remaining at 0.5 h, 0.5 µM [7] of 85% and a remaining at 0.5 h, 0.5 µM [13] of 47%. It also gave an MIC50 [17] of 16 µg/mL.

In the case of Cc1ccc(Oc2ccccc2-c2csc(N=C3NCCN3)n2)c(C)c1, the MIC50 [2] is reported as > 16 µg/mL and the MIC50 [3] is reported as 0.5 µg/mL (≈ 1.37 µM).

c1cncc(-c2nc(-c3csc(N=C4NCCCN4)n3)cs2)c1 showed an MIC [1] of 0.5 µg/mL (≈ 1.46 µM), a remaining at 0.5 h, 0.5 µM [7] of 78% and a remaining at 0.5 h, 0.5 µM [13] of 19%. For the same molecule, the MIC50 [17] was 2 µg/mL.

Molecule Oc1ccccc1-c1nc(-c2csc(N=C3NCCCN3)n2)cs1 has an MIC [1] of 0.5 µg/mL (≈ 1.4 µM), a remaining at 0.5 h, 0.5 µM [7] of 30% and a remaining at 0.5 h, 0.5 µM [13] of 38%. For the same molecule, the MIC50 [17] was 8 µg/mL.

With C[C@@H](c1ncncc1F)[C@](O)(Cn1cncn1)c1ccc(F)cc1F [VORICONAZOLE] the MIC [1] was 0.5 µg/mL (≈ 1.43 µM), the Activity [18] was 34 nmol and the Activity [6] was “inactive”. For the same molecule, the MIC50 [9] was > 16 µg/mL, the Activity [19] was 0 nmol and the AUC at 6 h [10] was 222 µg·h/mL. The Activity [20] was 1 nmol, the Activity [21] was 99 nmol and the Activity [14] was “inactive”.

Molecule c1ccc(-c2nc(-c3csc(N=C4NCCCN4)n3)co2)cc1 has an MIC50 [2] of 16 µg/mL (≈ 49.2 µM) and an MIC50 [3] of 0.063 µg/mL (≈ 0.194 µM).

In the case of Cc1ccc(Oc2ccccc2-c2nsc(N=C3NCCCN3)n2)c(C)c1, the MIC50 [2] is reported as > 16 µg/mL and the MIC50 [3] is reported as > 16 µg/mL.

For Cc1ccc(Oc2ccccc2-c2csc(N=C3NCCCCN3)n2)c(C)c1, the MIC50 [2] was > 16 µg/mL and the MIC50 [3] was 1 µg/mL (≈ 2.55 µM).

For Cc1ccc(Oc2ccccc2-c2csc(Nc3ccccn3)n2)c(C)c1, the MIC50 [2] was > 16 µg/mL and the MIC50 [3] was > 16 µg/mL.

c1ccc(-c2nc(-c3csc(N=C4NCCCN4)n3)cs2)nc1 gave an MIC [1] of 16 µg/mL (≈ 46.7 µM).
